Laboratory results: ChEMBL document CHEMBL2157898 (J Med Chem, 2012)
The source made the active and inactive calls. The rule behind the calls is not given here.

Key:
[1] = Plasma concentration in rhesus monkey at 3 mg/kg administered via nasogastric tube measured at 4 hrs; type: ADME, organism-based, Macaca mulatta; design: dose 3 mg/kg; settings: po
Outline: (§1)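 Chair-restrained rhesus monkeys were dosed via nasogastric tube at 0.3, 1 or 3 mpk (N = 4). An intramuscular glucagon challenge (15 μg/kg) was given 4 h later. Plasma drug levels were taken at 4 h post dose.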

Cytochrome P450 2B6 = Cytochrome P450 2B6 (Homo sapiens, UniProt P20813); assay: Inhibition of human CYP2B6 in liver microsomes assessed as bupropion hydroxylation after 48 hrs; type: ADME, Microsome
Chain of Cytochrome P450 2B6 (P20813 whole entry): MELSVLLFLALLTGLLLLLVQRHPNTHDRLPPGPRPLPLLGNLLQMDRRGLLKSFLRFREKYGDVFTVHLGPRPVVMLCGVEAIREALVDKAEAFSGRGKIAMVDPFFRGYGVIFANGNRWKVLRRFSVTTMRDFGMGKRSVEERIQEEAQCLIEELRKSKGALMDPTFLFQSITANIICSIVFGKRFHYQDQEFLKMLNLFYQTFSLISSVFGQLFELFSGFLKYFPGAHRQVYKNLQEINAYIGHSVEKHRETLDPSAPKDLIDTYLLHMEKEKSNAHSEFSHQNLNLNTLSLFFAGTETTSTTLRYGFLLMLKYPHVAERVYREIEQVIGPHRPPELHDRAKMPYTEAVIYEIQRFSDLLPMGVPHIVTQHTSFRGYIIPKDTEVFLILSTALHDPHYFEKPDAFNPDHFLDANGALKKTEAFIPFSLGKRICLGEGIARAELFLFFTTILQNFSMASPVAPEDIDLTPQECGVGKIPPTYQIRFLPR
Outline: (§2)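 Human liver microsomes were used with marker activities: phenacetin O-deethylation for 1A2, bupropion hydroxylation for 2B6, paclitaxel 6α-hydroxylation for 2C8, diclofenac 4′-hydroxylation for 2C9, dextromethorphan O-demethylation for 2D6 and chlorzoxazone […]-hydroxylation for 2E1. IC50 in μM is given as mean ± SD.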

[2] = Plasma concentration in rhesus monkey at 1 mg/kg administered via nasogastric tube measured at 4 hrs; type: ADME, organism-based, Macaca mulatta; design: dose 1 mg/kg; settings: po; outline: as §1
Homo sapiens [3] = organism: Homo sapiens; assay: Reduction of plasma glucose level in type2 diabetic patients at 80 mg, qd relative to baseline; type: functional
[4] = Volume of distribution at steady state in monkey at 0.5 mg/kg, iv and 2 mg/kg, po; type: ADME, organism-based, Macaca mulatta; settings: rhesus monkey, in vivo, read-out: Vdss
Outline: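 IV/PO pharmacokinetic study with plasma clearance, Vdss and oral bioavailability derived. Doses were rat 2/2, dog 0.5/0.5 and rhesus 0.5/2 mg/kg. The oral dose was a suspension in 0.5% aqueous methylcellulose.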

[5] = target: T1, Vasoactive intestinal polypeptide receptor 2 (Homo sapiens, UniProt P41587); assay: Antagonist activity at human VPAC2 expressed in CHO cells assessed as inhibition of glucagon-induced cAMP accumulation preincubated for 30 mins prior to glucagon challenge measured after 30 mins post glucagon challenge by liquid scintillation counter; type: functional, cell-based
T1 sequence (P41587 whole entry): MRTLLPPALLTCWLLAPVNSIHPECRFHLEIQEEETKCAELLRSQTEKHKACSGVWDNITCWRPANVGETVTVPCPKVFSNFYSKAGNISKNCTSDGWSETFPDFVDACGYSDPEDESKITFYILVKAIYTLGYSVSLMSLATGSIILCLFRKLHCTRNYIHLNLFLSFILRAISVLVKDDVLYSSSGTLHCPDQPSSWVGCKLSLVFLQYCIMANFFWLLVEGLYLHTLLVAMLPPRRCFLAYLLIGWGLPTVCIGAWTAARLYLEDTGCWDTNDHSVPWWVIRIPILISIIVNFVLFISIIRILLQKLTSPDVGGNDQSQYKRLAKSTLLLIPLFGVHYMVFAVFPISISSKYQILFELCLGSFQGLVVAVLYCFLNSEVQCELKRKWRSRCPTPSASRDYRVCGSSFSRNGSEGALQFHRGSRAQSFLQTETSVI

Glucagon receptor = Glucagon receptor (Rattus norvegicus, UniProt P30082); assay: Antagonist activity at rat GCGR expressed in CHO cells assessed as inhibition of glucagon-induced cAMP accumulation preincubated for 30 mins prior to glucagon challenge measured after 30 mins post glucagon challenge by liquid scintillation counter; type: functional, cell-based
Chain of Glucagon receptor (P30082 whole entry): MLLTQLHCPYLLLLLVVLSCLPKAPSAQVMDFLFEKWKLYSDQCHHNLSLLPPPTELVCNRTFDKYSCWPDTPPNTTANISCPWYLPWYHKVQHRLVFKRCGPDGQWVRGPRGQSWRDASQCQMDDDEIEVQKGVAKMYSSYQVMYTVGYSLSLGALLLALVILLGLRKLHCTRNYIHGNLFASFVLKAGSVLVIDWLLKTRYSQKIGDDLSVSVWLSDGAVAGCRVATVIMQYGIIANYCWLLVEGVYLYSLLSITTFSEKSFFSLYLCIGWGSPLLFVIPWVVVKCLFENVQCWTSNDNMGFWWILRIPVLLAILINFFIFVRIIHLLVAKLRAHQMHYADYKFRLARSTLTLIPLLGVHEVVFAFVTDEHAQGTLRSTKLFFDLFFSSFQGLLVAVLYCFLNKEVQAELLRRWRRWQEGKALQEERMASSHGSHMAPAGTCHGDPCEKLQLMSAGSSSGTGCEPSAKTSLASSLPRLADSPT
Outline: (§3)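 CHO cells stably expressing the receptor were grown 3–4 days in IMDM with 10% FBS, 1 mM L-glutamine, pen-strep and 500 ug G418/mL, lifted enzyme-free and resuspended in stimulation buffer. They were preincubated 30 min with compound (final 5% DMSO), then stimulated with glucagon (250 pM) for 30 min at room temperature. Kit detection buffer was added for 3 h and bound radioactivity counted. IC50 is mean ± SD where N ≥ 2.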

Mus musculus [6] = assay: Antidiabetic activity in mouse expressing human GCGR assessed as suppression of blood glucose AUC (0 to 24 mins) at 10 mg/kg, po administered 1 hour prior to glucagon challenge relative to vehicle-treated control; type: functional
Outline: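 hGCGR mice were dosed orally at 3, 10 or 30 mpk 1 h before an IP glucagon challenge (15 μg/kg). […] Drug levels were determined at 60 min post dose.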

Rattus norvegicus = assay: Toxicity in rat at <= 100 mg/kg/day for 5 weeks by antemortem analysis; type: organism-based; settings: in vivo, 840 h
Outline: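 Five-week rat safety study with daily dosing up to 100 mpk. Antemortem and postmortem findings were evaluated for treatment-related changes.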

Mus musculus [7] = assay: Antidiabetic activity in ob/ob mouse expressing human GCGR assessed as suppression of blood glucose level at 0.3 mg/kg, po measured at 1, 3 and 6 hrs; type: functional, organism-based; design: dose 0.3 mg/kg
Canis familiaris = assay: Cardiovascular toxicity in anesthetized dog up to 10 mg/kg, iv; type: organism-based, Canis lupus familiaris; design: dose 10 mg/kg, route intravenous; settings: in vivo
Outline: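 Anesthetized dogs were given IV doses up to 10 mpk, and cardiovascular parameters and drug exposure were assessed.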

Rhesus monkey = assay: Antidiabetic activity in rhesus monkey assessed as reduction of glucagon-induced glucose label at 0.3 mg/kg administered 4 hrs via nasogastric tube prior to glucagon challenge relative to vehicle-treated control; type: functional, Macaca mulatta; design: scale not given: the % may be the effect or the level left
Outline: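 Chair-restrained rhesus monkeys were dosed via nasogastric tube at 0.3, 1 or 3 mpk 4 h before an intramuscular glucagon challenge (15 μg/kg). Glucose response was expressed relative to vehicle; N = 4, mean ± SEM. Plasma drug levels were taken at glucagon administration.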

Homo sapiens [8] = organism: Homo sapiens; assay: Inhibition of glucagon-induced glucose excursion in diabetic patients at 200 mg, qd; type: functional
[9] = Elimination half life in dog at 0.5 mg/kg, iv and 0.5 mg/kg, po; type: ADME, organism-based, Canis lupus familiaris; settings: in vivo, read-out: beta t1/2 (converted)
Outline: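 PK used IV/PO doses of 1/2 mg/kg in mouse, 2/2 in rat, 0.5/0.5 in dog and 0.5/2 in monkey. The oral vehicle in mice was a solution in DMSO:Tween80:water (5:10:85 by volume); other species received a suspension in 0.5% aqueous methylcellulose. Mouse parameters came from blood concentrations. nAUC is dose-normalized oral AUC.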

Cytochrome P450 2C9 = Cytochrome P450 2C9 (Homo sapiens, UniProt P11712); assay: Inhibition of human CYP2C9 in liver microsomes assessed as diclofenac 4'-hydroxylation after 48 hrs; type: ADME, Microsome; outline: as §2
Chain of Cytochrome P450 2C9 (P11712 whole entry): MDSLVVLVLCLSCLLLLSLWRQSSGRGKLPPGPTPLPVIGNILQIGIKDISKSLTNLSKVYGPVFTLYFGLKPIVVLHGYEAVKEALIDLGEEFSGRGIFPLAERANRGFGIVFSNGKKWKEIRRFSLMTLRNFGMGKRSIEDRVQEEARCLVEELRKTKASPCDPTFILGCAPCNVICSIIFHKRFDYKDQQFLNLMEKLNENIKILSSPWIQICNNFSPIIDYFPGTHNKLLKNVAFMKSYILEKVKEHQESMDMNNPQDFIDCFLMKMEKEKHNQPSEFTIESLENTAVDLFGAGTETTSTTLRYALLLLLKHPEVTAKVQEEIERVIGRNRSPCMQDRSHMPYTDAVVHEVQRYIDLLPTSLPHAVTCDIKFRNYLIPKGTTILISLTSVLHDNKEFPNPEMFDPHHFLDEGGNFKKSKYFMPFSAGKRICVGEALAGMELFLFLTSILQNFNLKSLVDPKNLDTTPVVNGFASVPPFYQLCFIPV

Uncharacterized protein = Uncharacterized protein (Macaca mulatta, UniProt A0A1D5QZY8); assay: Antagonist activity at rhesus monkey GCGR expressed in CHO cells assessed as inhibition of glucagon-induced cAMP accumulation preincubated for 30 mins prior to glucagon challenge measured after 30 mins post glucagon challenge by liquid scintillation counter; type: functional, cell-based; outline: as §3
Chain of Uncharacterized protein (A0A1D5QZY8 whole entry): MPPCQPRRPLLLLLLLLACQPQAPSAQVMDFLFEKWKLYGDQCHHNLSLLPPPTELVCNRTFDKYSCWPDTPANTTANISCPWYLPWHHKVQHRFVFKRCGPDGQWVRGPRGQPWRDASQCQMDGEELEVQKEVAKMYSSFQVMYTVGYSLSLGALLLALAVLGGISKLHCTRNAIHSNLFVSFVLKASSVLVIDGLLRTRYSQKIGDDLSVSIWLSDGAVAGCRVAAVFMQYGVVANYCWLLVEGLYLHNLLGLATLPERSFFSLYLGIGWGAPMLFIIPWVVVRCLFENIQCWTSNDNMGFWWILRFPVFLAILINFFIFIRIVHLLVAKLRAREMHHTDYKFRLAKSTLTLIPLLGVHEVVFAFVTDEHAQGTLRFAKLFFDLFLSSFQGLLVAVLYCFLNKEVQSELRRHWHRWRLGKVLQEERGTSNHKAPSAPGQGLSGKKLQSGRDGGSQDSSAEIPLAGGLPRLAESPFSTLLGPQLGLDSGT

Cytochrome P450 2D6 = Cytochrome P450 2D6 (Homo sapiens, UniProt P10635); assay: Inhibition of human CYP2D6 in liver microsomes assessed as dextromethorphan O-demethylation after 48 hrs; type: ADME, Microsome; outline: as §2
Chain of Cytochrome P450 2D6 (P10635 whole entry): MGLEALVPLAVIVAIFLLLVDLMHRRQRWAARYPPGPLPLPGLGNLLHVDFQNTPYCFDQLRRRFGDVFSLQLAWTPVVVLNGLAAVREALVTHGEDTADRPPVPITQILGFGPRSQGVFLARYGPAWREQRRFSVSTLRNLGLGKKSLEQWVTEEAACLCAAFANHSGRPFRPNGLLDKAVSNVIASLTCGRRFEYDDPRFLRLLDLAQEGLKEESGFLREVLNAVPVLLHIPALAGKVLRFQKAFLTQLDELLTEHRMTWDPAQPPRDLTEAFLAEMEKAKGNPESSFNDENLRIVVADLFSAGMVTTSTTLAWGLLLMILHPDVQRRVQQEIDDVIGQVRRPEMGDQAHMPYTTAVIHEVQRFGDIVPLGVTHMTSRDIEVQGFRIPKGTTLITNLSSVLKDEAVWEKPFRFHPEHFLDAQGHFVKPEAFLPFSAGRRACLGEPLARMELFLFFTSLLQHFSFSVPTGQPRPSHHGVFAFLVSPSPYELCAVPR

[10] = Plasma protein binding in dog; type: ADME, cell-free, Canis lupus familiaris; settings: read-out: PPB
Homo sapiens [11] = organism: Homo sapiens; assay: Reduction of plasma glucose level in type2 diabetic patients at 60 mg, qd relative to baseline; type: functional
Plasma = assay: Plasma concentration in DIO mouse expressing human GCGR at 3 mg/kg/day measured on day 5; type: ADME, organism-based; settings: in vivo
Outline: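 Diet-induced obese hGCGR mice received the compound in high-fat-diet feed at 3 or 10 mpk per day for 11 days (n = 11−15). Postprandial plasma drug levels were measured on day 5.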

Cytochrome P450 2C8 = Cytochrome P450 2C8 (Homo sapiens, UniProt P10632); assay: Inhibition of human CYP2C8 in liver microsomes assessed as paclitaxel 6alpha-hydroxylation after 48 hrs; type: ADME, Microsome; outline: as §2
Chain of Cytochrome P450 2C8 (P10632 whole entry): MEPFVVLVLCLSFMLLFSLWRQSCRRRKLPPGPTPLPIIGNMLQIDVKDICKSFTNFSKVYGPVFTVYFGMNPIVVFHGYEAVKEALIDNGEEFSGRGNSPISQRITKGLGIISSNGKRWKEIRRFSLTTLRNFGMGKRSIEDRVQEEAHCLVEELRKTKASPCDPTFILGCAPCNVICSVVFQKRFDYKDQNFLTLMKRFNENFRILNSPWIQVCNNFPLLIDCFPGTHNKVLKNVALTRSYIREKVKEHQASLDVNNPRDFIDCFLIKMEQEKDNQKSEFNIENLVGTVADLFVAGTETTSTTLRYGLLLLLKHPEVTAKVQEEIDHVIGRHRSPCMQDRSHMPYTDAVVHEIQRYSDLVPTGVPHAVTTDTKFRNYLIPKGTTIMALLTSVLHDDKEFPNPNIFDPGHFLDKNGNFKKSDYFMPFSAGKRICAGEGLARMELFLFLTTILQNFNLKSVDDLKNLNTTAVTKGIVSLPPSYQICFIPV

Mus musculus [12] = assay: Antidiabetic activity in DIO mouse expressing human GCGR assessed as blood glucagon level at 10 mg/kg/day measured on day 11 (reference value: 445 +/- 55 pg/ml); type: functional

Work on `COc1ccc2cc(-c3cc(-c4cc(Cl)cc(Cl)c4)nn3[C@@H](C)c3ccc(C(=O)NCCC(=O)O)cc3)ccc2c1` [MK-0893] yielded a concentration at 4 h [1] of 700 nM, an IC50 (Cytochrome P450 2B6) of 23 µM and a concentration at 4 h [2] of 300 nM. It also gave an Activity (Homo sapiens [3]) of 63 mg/dL, a Vd [4] of 0.9 L/kg and an IC50 [5] of 12.8 µM. For the same compound, the IC50 (Glucagon receptor) was 0.727 µM, the Activity (Mus musculus [6]) was 56% and the Activity (Rattus norvegicus) was “Non-toxic”. For the same compound, the Activity (Mus musculus [7]) was “inactive”, the Activity (Canis familiaris) was “Non-toxic” and the Activity (Rhesus monkey) was 29%. For the same compound, the “inhibition (INH)” value (Homo sapiens [8]) was 59%, the half-life [9] was 17 h and the IC50 (Cytochrome P450 2C9) was 14 µM. The IC50 (Uncharacterized protein) was 0.0555 µM, the IC50 (Cytochrome P450 2D6) was > 100 µM and the fraction unbound [10] was < 0.01. The Activity (Homo sapiens [11]) was 53 mg/dL, the concentration (Plasma) was 410 nM and the IC50 (Cytochrome P450 2C8) was 2.7 µM. For the same compound, the Activity (Mus musculus [12]) was 2390 pg/mL.
